Data from ChEMBL document CHEMBL4732106, “Paracetamol analogues conjugated by FAAH induce TRPV1-mediated antinociception without causing acute liver toxicity” (Eur J Med Chem, 2021).
The source made the active and inactive calls. No cut-off for these calls is given here.

Legend:
[1] = target: T1, Transient receptor potential cation channel subfamily V member 1 (Rattus norvegicus, UniProt O35433); assay: Agonist activity at TRPV1 in rat isolated mesenteric arteries assessed as vasorelaxation of phenylephrine-induced contraction in presence of TRPV1 antagonist capsazepine; assay type: tissue-based, Artery
How it was run: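 Segments from male Wistar rats (200–250 g) were bathed in pH 7.4 physiological salt solution at 37 °C, gassed 95% O₂/5% CO₂, with indomethacin 10 μM and Nω-nitro-L-arginine 100 μM present. After phenylephrine precontraction, conjugate concentration–relaxation curves were run in the presence of capsazepine 3 μM. pEC₅₀ is the negative log molar concentration giving half-maximal relaxation; mean ± SEM, n = animals.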

[2] = target: T1, Transient receptor potential cation channel subfamily V member 1; assay: Agonist activity at TRPV1 in rat isolated mesenteric arteries assessed as vasorelaxation of phenylephrine-induced contraction; assay type: tissue-based, Artery
How it was run: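 Indomethacin 10 μM and Nω-nitro-L-arginine 100 μM were present throughout. Segments were precontracted with phenylephrine and exposed to conjugate concentrations. pEC₅₀ taken at half-maximal relaxation; mean ± SEM, n = animals.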

[3] = Hepatotoxicity in C57BL/6 mouse assessed as change in ALT level at 300 mg/kg, ip measured after 12 hrs; assay type: toxicity, organism-based; details: in vivo
How it was run: (§1)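 Male C57BL/6 mice (8 weeks) were fasted 12–16 h, then given 300 mg kg⁻¹ i.p. in saline. At 12 h, blood was taken for serum ALT/AST (automated analyser). The left medial liver lobe was fixed in 4% formaldehyde, cryosectioned at 10 μm and stained with H&E. The ALT/AST ratio was tested against 1. Mean ± SEM, n = 6–7.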

[4] = target: T2, Fatty-acid amide hydrolase 1 (Mus musculus, UniProt O08914); assay: Substrate activity at FAAH in FAAH+/+ mouse brain assessed as N-arachidonoyl conjugate level per g protein at 0.1 mM measured after 20 mins by LC-MS/MS analysis; assay type: ADME, tissue-based; details: 100 µM
T2 sequence (O08914 whole entry): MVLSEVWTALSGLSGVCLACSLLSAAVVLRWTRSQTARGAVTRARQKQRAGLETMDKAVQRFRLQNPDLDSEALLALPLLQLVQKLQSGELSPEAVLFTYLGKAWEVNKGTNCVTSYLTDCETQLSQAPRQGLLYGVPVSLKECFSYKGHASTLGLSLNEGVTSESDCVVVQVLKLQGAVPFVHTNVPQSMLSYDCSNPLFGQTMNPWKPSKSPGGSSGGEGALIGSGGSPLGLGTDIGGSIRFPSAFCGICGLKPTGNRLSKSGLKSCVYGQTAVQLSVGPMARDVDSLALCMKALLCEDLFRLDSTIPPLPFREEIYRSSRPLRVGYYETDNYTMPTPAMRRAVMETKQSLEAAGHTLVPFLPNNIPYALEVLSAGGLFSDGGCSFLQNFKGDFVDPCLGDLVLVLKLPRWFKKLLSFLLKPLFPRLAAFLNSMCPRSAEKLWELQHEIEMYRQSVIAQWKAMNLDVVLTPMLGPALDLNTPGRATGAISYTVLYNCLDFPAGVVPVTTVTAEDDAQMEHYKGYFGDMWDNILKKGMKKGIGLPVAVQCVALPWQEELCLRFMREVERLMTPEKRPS
How it was run: (§2)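 Brains from FAAH+/+ or FAAH-/- mice were homogenized in ice-cold 10 mM Tris with 1 mM EDTA and 0.3 mM ascorbic acid. Aliquots were incubated with 0.1 mM primary amine for 20 min at 37 °C with stirring. Reactions were stopped with cold acetone containing AM404-d4 internal standard, and conjugates were measured by LC-MS/MS. n = 5–7.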

[5] = Prodrug conversion in FAAH-/- mouse brain assessed as N-arachidonoyl conjugate level per g protein at 0.1 mM measured after 20 mins by LC-MS/MS analysis; assay type: ADME, tissue-based; details: in vitro, 100 µM; how it was run: as §2
[6] = Prodrug conversion in FAAH-/- mouse brain assessed as N-arachidonoyl conjugate level per g protein at 300 mg/kg, ip measured after 20 mins by LC-MS/MS analysis; assay type: ADME, organism-based; details: in vivo
How it was run: (§3)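 FAAH+/+ and FAAH-/- mice (both sexes) received the primary amine i.p. in saline (sometimes with 5% DMSO). Brains were collected 20 min later, frozen, and homogenized in Tris/EDTA/ascorbate with 10 μM MAFP. N-arachidonoyl conjugates were quantified by positive-ion LC-MS/MS and normalized to protein.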

[7] = Hepatotoxicity in C57BL/6 mouse assessed as centrilobular necrosis at 300 mg/kg, ip measured after 12 hrs by H and E staining based microscopic analysis; assay type: toxicity, organism-based; details: in vivo; how it was run: as §1
[8] = Prodrug conversion in FAAH+/+ mouse brain assessed as N-arachidonoyl conjugate level per g protein at 300 mg/kg, ip measured after 20 mins by LC-MS/MS analysis; assay type: ADME, organism-based; details: in vivo; how it was run: as §3
[9] = Effect on locomotor activity in C57BL/6 mouse assessed as change in latency to fall at 50 to 75 mg/kg, ip treated for 10 mins measured up to 60 mins by rotarod test; assay type: ADME, organism-based; details: in vivo, 1 h, dose 50-75 mg/kg
How it was run: (§4)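 Male C57BL/6 mice were first trained on a rotarod at a constant 4 rpm in 1-min sessions. At various times after i.p. dosing, the drum was accelerated from 4 to 40 rpm over 5 min and the latency to fall was recorded.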

Mus musculus [10] = assay: Antinociceptive activity in C57BL/6 mouse assessed as reduction in licking time during second phase at 50 mg/kg, ip treated for 10 mins and measured for 15 to 40 mins in presence of TRPV1 antagonist capsazepine by formalin test; assay type: functional, organism-based; details: time 50.0 min
How it was run: (§5)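 Male C57BL/6 mice, 8 weeks old. URB937 (5 μg in 5 μl) or capsazepine (10 μg in 5 μl) was given i.c.v. under brief isoflurane, 2 mm deep, 5 min before the i.p. test amine. Formalin 2.5% (25 μl) was injected intraplantar 10 min after dosing. Paw biting/licking time was scored in phase I (0–5 min) and phase II (15–40 min) by a blinded observer. Mean ± SEM, n = 8–14.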

Mus musculus [11] = assay: Antinociceptive activity in ip dosed C57BL/6 mouse assessed as reduction in licking time during first phase treated for 10 mins and measured for 5 mins by formalin test; assay type: functional, organism-based; details: dose 25-100 mg/kg, time 15.0 min
How it was run: (§6)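 Male C57BL/6 mice, 8 weeks old, randomized in equal blocks (5–10 per group), observer blinded. The test amine or vehicle was given i.p. 10 min before intraplantar 2.5% formalin (25 μl/mouse). Time spent biting/licking the injected paw was recorded in phase I (0–5 min) and phase II (15–40 min). Mean ± SEM, n = 5–6.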

[12] = Prodrug conversion in FAAH-/- mouse brain assessed as N-arachidonoyl conjugate level per g protein at 100 mg/kg, ip measured after 20 mins by LC-MS/MS analysis; assay type: ADME, organism-based; parameters: unit: pmol/g protein; details: in vivo; how it was run: as §3
Mus musculus [13] = assay: Antinociceptive activity in C57BL/6 mouse assessed as reduction in licking time during first phase at 50 mg/kg, ip treated for 10 mins and measured for 5 mins in presence of TRPV1 antagonist capsazepine by formalin test; assay type: functional, organism-based; details: time 15.0 min; how it was run: as §5
Mus musculus [14] = assay: Antinociceptive activity in ip dosed C57BL/6 mouse assessed as reduction in licking time during second phase treated for 10 mins and measured for 15 to 40 mins by formalin test; assay type: functional, organism-based; details: dose 25-100 mg/kg, time 50.0 min; how it was run: as §6
Mus musculus [15] = assay: Antinociceptive activity in C57BL/6 mouse assessed as reduction in licking time during second phase at 50 mg/kg, ip treated for 10 mins and measured for 15 to 40 mins in presence of FAAH inhibitor URB937 by formalin test; assay type: functional, organism-based; details: time 50.0 min; how it was run: as §5
Mus musculus [16] = assay: Antinociceptive activity in C57BL/6 mouse assessed as reduction in licking time during first phase at 50 mg/kg, ip treated for 10 mins and measured for 5 mins in presence of FAAH inhibitor URB937 by formalin test; assay type: functional, organism-based; details: time 15.0 min; how it was run: as §5
[17] = Prodrug conversion in FAAH+/+ mouse brain assessed as N-arachidonoyl conjugate level per g protein at 100 mg/kg, ip measured after 20 mins by LC-MS/MS analysis; assay type: ADME, organism-based; parameters: unit: pmol/g protein; details: in vivo; how it was run: as §3
Mus musculus [18] = assay: Antipyretic activity against LPS-induced C57BL/6 mouse model of hyperthermia assessed as PGE2 level in diencephalon at 25 mg/kg, ip measured after 40 mins by LC-MS/MS analysis relative to control; assay type: functional
How it was run: (§7)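 Male C57BL/6 mice got LPS (E. coli O111:B4, 100 μg kg⁻¹ i.p.) or saline, then 3 h later the drug i.p. in Ringer's acetate vehicle. Diencephalon was taken 40 min later and homogenized in Tris/EDTA/ascorbate with 10 μM MAFP and 100 μM ibuprofen. Prostanoids were quantified by negative-ion LC-MS/MS and expressed as % of LPS + vehicle. n = 6.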

Mus musculus [19] = assay: Antinociceptive activity in C57BL/6 mouse assessed as reduction in licking time during first phase at 25 mg/kg, ip treated for 10 mins and measured for 5 mins in presence of FAAH inhibitor URB937 by formalin test; assay type: functional, organism-based; details: time 15.0 min; how it was run: as §5
[20] = Effect on locomotor activity in C57BL/6 mouse assessed as change in latency to fall at 25 mg/kg, ip treated for 10 mins measured up to 60 mins by rotarod test; assay type: ADME, organism-based; details: in vivo, 1 h; how it was run: as §4
Mus musculus [21] = assay: Antipyretic activity against LPS-induced C57BL/6 mouse model of hyperthermia assessed as reduction in body temperature at 25 mg/kg, ip measured after 48 mins; assay type: functional, organism-based
How it was run: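 Male C57BL/6 mice carried telemetry and recovered ≥1 week before use, housed at 29 °C ambient (near-thermoneutral). LPS 100 μg kg⁻¹ i.p. or saline was given, then drug or Ringer's acetate vehicle i.p. 3 h later. Core temperature was recorded continuously and analysed at the nadir time point. n = 4–9 per group.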

Mus musculus [22] = assay: Antipyretic activity against LPS-induced C57BL/6 mouse model of hyperthermia assessed as PGF2alpha level in diencephalon at 25 mg/kg, ip measured after 40 mins by LC-MS/MS analysis relative to control; assay type: functional; how it was run: as §7
Mus musculus [23] = assay: Antinociceptive activity in C57BL/6 mouse assessed as reduction in licking time during second phase at 25 mg/kg, ip treated for 10 mins and measured for 15 to 40 mins in presence of TRPV1 antagonist capsazepine by formalin test; assay type: functional, organism-based; details: time 50.0 min; how it was run: as §5
Mus musculus [24] = assay: Antipyretic activity against LPS-induced C57BL/6 mouse model of hyperthermia assessed as 6-keto-PGF1alpha level in diencephalon at 25 mg/kg, ip measured after 40 mins by LC-MS/MS analysis relative to control; assay type: functional; how it was run: as §7
Mus musculus [25] = assay: Antinociceptive activity in C57BL/6 mouse assessed as reduction in licking time during second phase at 25 mg/kg, ip treated for 10 mins and measured for 15 to 40 mins in presence of FAAH inhibitor URB937 by formalin test; assay type: functional, organism-based; details: time 50.0 min; how it was run: as §5
Mus musculus [26] = assay: Antinociceptive activity in C57BL/6 mouse assessed as reduction in licking time during first phase at 25 mg/kg, ip treated for 10 mins and measured for 5 mins in presence of TRPV1 antagonist capsazepine by formalin test; assay type: functional, organism-based; details: time 15.0 min; how it was run: as §5
Mus musculus [27] = assay: Antipyretic activity against LPS-induced C57BL/6 mouse model of hyperthermia assessed as TXB2 level in diencephalon at 25 mg/kg, ip measured after 40 mins by LC-MS/MS analysis relative to control; assay type: functional; how it was run: as §7

T1 sequence (O35433 whole entry): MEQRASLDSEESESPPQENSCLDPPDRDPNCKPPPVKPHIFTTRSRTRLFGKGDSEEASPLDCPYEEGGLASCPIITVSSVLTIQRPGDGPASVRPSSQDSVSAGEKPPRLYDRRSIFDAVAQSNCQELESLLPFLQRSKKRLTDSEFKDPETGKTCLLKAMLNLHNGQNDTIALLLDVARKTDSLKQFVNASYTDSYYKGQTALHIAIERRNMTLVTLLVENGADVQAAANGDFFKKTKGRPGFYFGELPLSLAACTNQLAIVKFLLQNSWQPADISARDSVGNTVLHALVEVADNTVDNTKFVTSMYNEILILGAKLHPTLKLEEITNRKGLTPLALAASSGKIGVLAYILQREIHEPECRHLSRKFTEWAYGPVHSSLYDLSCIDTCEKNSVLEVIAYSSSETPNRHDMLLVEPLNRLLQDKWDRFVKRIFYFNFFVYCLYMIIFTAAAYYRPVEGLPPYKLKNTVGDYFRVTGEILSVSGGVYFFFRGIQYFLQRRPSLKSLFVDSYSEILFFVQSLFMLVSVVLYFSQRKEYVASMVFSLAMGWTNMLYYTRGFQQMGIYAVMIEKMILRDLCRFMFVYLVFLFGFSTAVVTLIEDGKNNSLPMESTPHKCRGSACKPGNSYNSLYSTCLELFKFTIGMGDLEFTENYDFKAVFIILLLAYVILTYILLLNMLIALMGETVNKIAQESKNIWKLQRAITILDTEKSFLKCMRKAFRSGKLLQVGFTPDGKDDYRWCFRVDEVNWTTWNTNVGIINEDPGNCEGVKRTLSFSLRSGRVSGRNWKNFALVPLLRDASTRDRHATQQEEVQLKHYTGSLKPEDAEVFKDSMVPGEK

SMILES	EC50 [1]	EC50 [2]	Drug metabolism [4]	Drug metabolism [5]	Drug metabolism [12]	Drug metabolism [17]	also measured
CCCCC/C=C\C/C=C\C/C=C\C/C=C\CCCC(=O)Nc1ccc(OC)c(O)c1	63.1 nM	3.16 nM	–	–	–	–	–
CCCCC/C=C\C/C=C\C/C=C\C/C=C\CCCC(=O)Nc1ccc2[nH]ncc2c1	398 nM	12.6 nM	–	–	–	–	–
COc1cc(CN)ccc1O	–	–	2.5 nmol/g	0.01 nmol/g	–	–	Activity [3]: Non-Toxic; Drug metabolism [6]: Metabolite_Notdetected; Activity [7]: Non-Toxic; Drug metabolism [8]: 40 pmol
CCCCC/C=C\C/C=C\C/C=C\C/C=C\CCCC(=O)Nc1ccc(O)c(OC)c1	15.8 nM	1.26 nM	–	–	–	–	–
CCCCC/C=C\C/C=C\C/C=C\C/C=C\CCCC(=O)Nc1ccc(O)cc1	–	50.1 nM	–	–	–	–	–
COc1ccc(N)cc1O	–	–	3 nmol/g	0.06 nmol/g	42 pmol	283 pmol	Activity [3]: Non-Toxic; Activity [9]: Non-Toxic; Activity (Mus musculus [10]): inactive; Activity (Mus musculus [11]): Dose-dependent effect; Activity (Mus musculus [13]): Active; Activity (Mus musculus [14]): Dose-dependent effect; Activity [7]: Non-Toxic; Activity (Mus musculus [15]): inactive; Activity (Mus musculus [16]): Active
CCCCC/C=C\C/C=C\C/C=C\C/C=C\CCCC(=O)NCc1ccc(O)c(OC)c1	–	0.501 nM	–	–	–	–	–
NCc1ccc2[nH]ncc2c1	–	–	2.5 nmol/g	0.04 nmol/g	58 pmol	58 pmol	–
CCCCC/C=C\C/C=C\C/C=C\C/C=C\CCCC(=O)NCc1ccc2[nH]ncc2c1	158 nM	3.98 nM	–	–	–	–	–
Nc1ccc2[nH]ncc2c1	–	–	12 nmol/g	0.09 nmol/g	161 pmol	1731 pmol	Activity (Mus musculus [18]): 96%; Activity (Mus musculus [19]): Active; Activity [20]: Non-Toxic; Activity (Mus musculus [21]): Active; Activity [3]: Non-Toxic; Activity (Mus musculus [22]): 100%; Activity (Mus musculus [23]): inactive; Activity (Mus musculus [11]): Dose-dependent effect; Activity (Mus musculus [14]): Dose-dependent effect; Activity (Mus musculus [24]): 99%; Activity (Mus musculus [25]): inactive; Activity (Mus musculus [26]): Active; Activity [7]: Non-Toxic; Activity (Mus musculus [27]): 91%
COc1cc(N)ccc1O	–	–	0.54 nmol/g	0.005 nmol/g	190 pmol	82 pmol	–
